From ChEMBL document CHEMBL3102840, “Synthesis and anti-proliferative activity of aromatic substituted 5-((1-benzyl-1H-indol-3-yl)methylene)-1,3-dimethylpyrimidine-2,4,6(1H,3H,5H)-trione analogs against human tumor cell lines” (2014)

Tests used:
Format in all cases: functional
MDA-MB-468 = assay: Cytotoxicity against human MDA-MB-468 cells assessed as growth inhibition at 10 uM after 48 hrs by SRB assay; conditions: MDA-MB-468, 48 h, read-out: GI
In short: (§1)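 Single-dose screen at 10µM across the sixty-cell-line panel. Percentage growth is derived from SRB-stain OD taken just before compound exposure, after 48 hrs exposure, and in vehicle-treated controls. Negative values indicate cytotoxicity.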

A498 = assay: Cytotoxicity against human A498 cells assessed as growth inhibition at 10 uM after 48 hrs by SRB assay; conditions: A498, 48 h, read-out: GI; in short: as §1
[1] = Cytotoxicity against human OVCAR5 cells assessed as growth inhibition at 10 uM after 48 hrs by SRB assay; conditions: OVCAR-5, 48 h, read-out: GI; in short: as §1
NCI-H226 = assay: Cytotoxicity against human NCI-H226 cells assessed as growth inhibition at 10 uM after 48 hrs by SRB assay; conditions: NCI-H226, 48 h, read-out: GI; in short: as §1
TK-10 = assay: Cytotoxicity against human TK10 cells assessed as growth inhibition at 10 uM after 48 hrs by SRB assay; conditions: TK-10, 48 h, read-out: GI; in short: as §1

| Structure (SMILES) | inhibition of growth at 10 µM (MDA-MB-468) [%] | inhibition of growth at 10 µM (A498) [%] | inhibition of growth at 10 µM [1] [%] | inhibition of growth at 10 µM (NCI-H226) [%] | inhibition of growth at 10 µM (TK-10) [%] |
| --- | --- | --- | --- | --- | --- |
| CN1C(=O)C(=Cc2cn(Cc3ccc(F)cc3)c3ccc(Cl)cc23)C(=O)N(C)C1=O | -70 | -95 | -19 | -79 | 19 |
| COC(=O)c1ccc(Cn2cc(C=C3C(=O)N(C)C(=O)N(C)C3=O)c3cc(C(=O)OC)ccc32)cc1 | 99 | 105 | 98 | 88 | 113 |
